# Screening data as filed in PubChem.
# hDAT+cocaine – changed hDAT dopamine uptake under cocaine IC80, either direction, primary screen, cocaine antagonist project, cell-based, LLC-PK1 hDAT, [14C]-dopamine uptake, MLSMR | Sodium-dependent dopamine transporter (Homo sapiens), Q01959 | LLC-PK1 hDAT cells, [14C]-dopamine uptake with cocaine IC80; actives deviate in either direction | B-score at 10 µM | hit rate 1.3% among 110,000 | AID 449768, 2010;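 active means Z score or B-score, a plate-position-corrected score, falls beyond the plate's 99.7% confidence bounds, in either direction; inactive means both scores lie inside the 99.7% bounds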
# EphB4 antag – EphB4-ephrin-B2 interaction antagonists, primary screen, biochemical, TNYL-RAW peptide probe, fluorescence polarization; Ephrin type-B receptor 4 (Homo sapiens), P54760; EphB4 LBD / TNYL-RAW-Alexa532 peptide; inhibition, % at 7 µM; hit rate 0.15% among 97,000; AID 720, 2007;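 active means inhibition above the screen-wide mean inhibition plus 3 SD, cut at about 15% in these data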
# Cav32 inh – Cav3.2 calcium influx blockers – cell-based, Fluo-4 calcium fluorescence, FDSS, MLSMR library, primary screen; B-score at 10 µM; hit rate 4% among 100,000; Cav3.2-expressing cells; stronger effect = lower value;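 active means single-dose well whose peak fluorescence ratio is a statistical outlier from its plate by either plate-standardised score or position-corrected B-score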
# Rev-RRE block – HIV-1 Rev-RRE binding inhibitors, primary screen, biochemical, FRET, protein-RNA interaction | Rev peptide-RRE RNA binding | inhibition, % at 8 µM | hit rate 0.79% among 97,000;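 active means inhibition above the screen-wide mean plus 3 SD, cut at about 35% in these data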
#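 Test system: Cy5-tagged RRE RNA duplex with fluorescein-tagged Rev peptide; Probe or stimulus: labelled Rev peptide; Schedule: 5 min preincubation and 15 min binding, 25 °C; Signal: FRET fluorescence readout; Evaluation: % inhibition from 671/540 nm acceptor-to-donor ratio, scaled between controls; Control set: DMSO and neomycin B.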
# Numbers stand for hits; – = inactive; · = no result shown; [ ] = remark or other dose. Only some compounds are listed: those with a hit (about 5.4% of all), similar ones and a draw of the others.
SMILES,hDAT+cocaine,EphB4 antag,Cav32 inh,Rev-RRE block
CC(=O)c1cc2c(cc1NC(=O)CSc1nc3ccccc3o1)OCO2,–,–,–,–
COc1cc2cc(CN(Cc3ccc4c(c3)OCO4)C(=O)c3ccco3)c(=O)[nH]c2cc1OC,–,–,–,–
O=C(CSC1CC(=O)N(CCc2ccccc2)C1=O)Nc1ccc(Br)cc1 (stereo unspecified),–,–,-4.8,–
CCOC(=O)C1=C(CSc2nc(-c3ccncc3)ccc2C#N)OC(N)=C(C#N)C1c1ccc(OC)cc1 (stereo unspecified),–,–,–,–
CCc1nnc(NC(=O)c2sc3nc4cc(C)ccc4cc3c2N)s1,·,–,·,88[fluorescence artefact?]
Cc1cc(N)n(-c2ccccc2)n1,·,–,·,–
O=C(CSCc1ccc(Cl)cc1)NCc1ccc2c(c1)OCO2,–,–,-6.1,–
CCCN(c1nc(C)cc(OC)n1)S(=O)(=O)c1ccccc1,–,–,-4.7,–
CCCN(CCC)S(=O)(=O)c1ccc(C(=O)O)cc1,–,·,·,·
O=C1C=C(c2ccc3c(c2)OCO3)CCC1,–,·,–,·
O=C(CCCc1c[nH]c2ccccc12)NCc1ccc2c(c1)OCO2,–,–,-10,–
Cc1cccc(NC(=O)c2cc(NC(=O)C3CCCCC3C(=O)O)ccc2N2CCCCC2)c1 (stereo unspecified),4.04,·,-4.03,·
CCOC(=O)c1cccc(NC2c3ccccc3C(=O)N2Cc2ccco2)c1 (stereo unspecified),–,–,-6.6,–
O=C(Cc1c[nH]c2ccccc12)NCc1ccc2c(c1)OCO2,–,–,–,–
CC(C)(C)OC(=O)NC(CCCCNC=O)C(=O)O (stereo unspecified),–,–,–,–
COC(=O)C1CSc2[nH]c(=O)sc2C1c1ccccc1 (stereo unspecified),–,–,–,78.5
CC(=O)N1c2c(cc(Br)cc2S(=O)(=O)NCc2cccnc2)CC1C (stereo unspecified),–,·,·,·
CCOC(=O)C(C(=O)OCC)c1cc(Br)c2noc3c2c1C(=O)c1ccccc1-3,–,–,-5.5,58
CC(NC(=O)COc1cc(=O)n(C)c2ccccc12)c1ccc2c(c1)OCCO2 (stereo unspecified),1.7,–,–,–
COc1cc2cc(CN(C(=O)Nc3ccccc3)C3CCCC3)c(=O)[nH]c2cc1OC,3.29,–,–,–
CCN1C(=O)CC(C(=O)Nc2ccc(F)cc2)SC1=Nc1cccc(OC)c1 (stereo unspecified),·,–,·,–
CCCOc1ccc(Br)cc1/C=N/O,–,–,-4.9,–
Cc1ccc(Cn2c(NCCCn3ccnc3)nc3c2c(=O)n(C)c(=O)n3C)cc1,–,–,–,–
Cc1n[nH]c(C)c1S(=O)(=O)Nc1ccc2c(c1)OCCO2,–,–,·,–
O=C(c1cccnc1)N1CCN(C(=O)c2ccccc2F)CC1,–,–,–,–
SMILES,hDAT+cocaine,EphB4 antag,Cav32 inh,Rev-RRE block
COc1ccccc1OCC(=O)N(Cc1nc(-c2ccccc2)no1)C1CCCCC1,–,–,-8.1,–
COC(=O)c1ccccc1NC(=O)CSc1nnc(-c2cccc(NC(C)=O)c2)n1C,–,–,–,–
OCCCn1c(CCNc2nc(-c3ccc(F)cc3)cs2)nc2cc(C(F)(F)F)ccc21,–,·,–,·
Cc1ccc(-c2nc3ncccc3o2)cc1NC(=O)COc1ccccc1,–,–,–,–
CCOC(=O)C1(C(C)(C)CC)CC(CSc2nc3ccccc3[nH]2)OC1=O (stereo unspecified),–,–,-6.83,–
CCOc1ccc(Br)cc1/C=N/O,–,–,–,–
COc1ccc(C(=O)CN2C(=O)c3ccccc3C2=O)c(OC)c1C,–,–,-5.2,–
CCOc1ccc(C2=C/C(=C/c3cccnc3)C(=O)O2)cc1,–,–,–,111[fluorescence artefact?]
CCCC(C(=O)NCc1ccco1)N(C(=O)CNS(=O)(=O)c1ccc(Cl)cc1)C1CCCC1 (stereo unspecified),–,–,-8.4,–
C=C1CSc2nc3ccccc3c(=O)n21,–,–,–,–
COCCNC(=O)CS(=O)Cc1nc(-c2ccc(Cl)cc2)oc1C (stereo unspecified),·,–,·,–
COc1ccc(NC(=O)C2CCCN2S(=O)(=O)c2ccc3c(c2)CCC(=O)N3)cc1 (stereo unspecified),–,–,-4.09,–
CCN1C(=O)/C(=c2/s/c(=C3\SC(C)=C(C)N3CC)c(=O)n2CC)N(c2ccccc2)C1=S,·,–,·,–
COc1ccc(CCN2CCC(Nc3nc4ccccc4n3Cc3ccc(F)cc3)CC2)cc1,–,·,-5,·
COc1ccc2nc(NC(=O)C3CCCN3S(=O)(=O)c3ccc(C)cc3)sc2c1 (stereo unspecified),–,–,-3.69,–
CC(=O)c1cccc(S(=O)(=O)NCC(c2ccco2)N2CCCCC2)c1 (stereo unspecified),–,–,–,–
C=CCc1cc(C=O)cc(OC)c1OCc1c(Cl)cccc1Cl,–,–,–,–
O=C(/C=C/c1ccc(F)cc1)NCCC1=CCCCC1,–,–,-6.22,–
CC(=O)c1ccc(-n2nnnc2SCC(=O)N2CCc3ccccc3C2)cc1,–,18,–,–
Cc1ccccc1OCCNC(=O)c1ccccc1Sc1ccccc1C#N,–,–,-5.5,–
CC(C)c1ccccc1NC(=S)NN(Cc1ccccc1)c1ccccc1,–,–,-6.9,–
COc1ccc(CC(=O)OCC(=O)NC(=O)NC2CCCCC2)cc1,–,–,–,–
CC(C)CC1N=C2c3ccccc3N=C(SCc3cc(=O)n4ccccc4n3)N2C1=O (stereo unspecified),·,–,·,–
COc1ccc(-c2nnc3n2N=C(C)CS3)cc1,–,–,·,–
Cc1cc2nnc(SC3CCCCN(C(=O)c4ccc(F)cc4)C3=O)n2c2ccccc12 (stereo unspecified),·,–,·,–
SMILES,hDAT+cocaine,EphB4 antag,Cav32 inh,Rev-RRE block
O=c1[nH]c2cc3c(cc2cc1CN(CCc1ccccc1)Cc1nnnn1CC1CCCO1)OCO3 (stereo unspecified),–,–,–,41
COc1cccc(CN(CC(=O)NC2CCCC2)C(=O)Cn2nnc(-c3cccs3)n2)c1,–,–,–,–
Cc1ccc(C)c(N2CCN(C(=O)C3CCN(c4nc(C)cc(C)n4)CC3)CC2)c1,–,–,-5.6,–
CN(C)CCCn1c(NC(=O)C2CCCCC2)nc2ccccc21,–,–,-3.6,–
CCCCN(CC)CCCNC(=O)c1cc2c(=O)n(C)c3ccccc3c2n1C,–,–,–,–
CC(C)Sc1nnc([C@H](Cc2c[nH]c3ccccc23)NC(=O)OC(C)(C)C)o1,–,–,-4.11,–
CC(SCc1ccccc1)C(=O)N/N=C/c1ccc2c(c1)OCO2 (stereo unspecified),–,–,-6.12,–
